Experimental data published in ChEMBL document CHEMBL1137246, “Horseradish peroxidase inhibition and antioxidant activity of ebselen and related organoselenium compounds” (Bioorg Med Chem Lett, 2006).
The source made the active and inactive calls. No cut-off for these calls is given here.

Columns and labels:
[1] = Inhibition of horseradish peroxidase by spectrophotometric method; set-up: species or system Armoracia rusticana
Procedure, shortened: (§1)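 HRP (70 nM) with ABTS2- as substrate, with or without selenium compound at 0.06–0.1 mM. Reaction started by adding H2O2. Initial rates taken from the absorbance change at 645 nm (ABTS radical cation). Activity without compound set to 100%.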

[2] = Effect on gamma irradiation-induced TBARS formation in liposomes at 50 uM; assay type: functional
Procedure, shortened: (§2)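 Liposomal suspensions, N2O/O2-purged, pH 7.4 phosphate buffer, exposed to a constant 280 Gy γ-dose (Fricke dosimetry). Peroxidation followed as TBARS with compound at 0.025–0.150 mM. IC50 is the concentration giving 50% inhibition of lipid peroxidation.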

[3] = Inhibition of gamma radiation-induced lipid peroxidation in liposomes at 200 uM; assay type: functional
[4] = Antioxidant activity assessed by singlet oxygen quenching ability at 1mM; assay type: functional
Armoracia rusticana = test: Inhibition of horseradish peroxidase at 100 uM; procedure, shortened: as §1
[5] = Antioxidant activity assessed by singlet oxygen quenching ability; assay type: functional
[6] = Glutathione peroxidase activity assessed by GSH-GSSG coupled assay; assay type: functional
Procedure, shortened: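 GPx-like activity measured by GSH–GSSG coupled assay: glutathione reductase 0.3 U/ml, NADPH 0.25 mM, GSH 0.5–6 mM, compound 0.025 mM (in methanol, 2% in buffer), H2O2 1 mM substrate. NADPH loss at 340 nm fitted to an exponential; initial rates from ε 6220 M-1 cm-1, corrected for uncatalysed H2O2–GSH reaction. Km and Vmax from Lineweaver–Burk plots.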

[7] = Inhibition of gamma radiation-induced lipid peroxidation in liposomes; assay type: functional; procedure, shortened: as §2

**Q.** For O=C(Nc1ccccc1)c1ccccc1[Se][Se]c1ccccc1C(=O)Nc1ccccc1 [EBSELEN DISELENIDE], which IC50 [1] is on record?
**A.** 50 µM

**Q.** And the Activity ([2]; Liposome)?
**A.** Active

**Q.** What about the inhibition [3] of the same compound?
**A.** 19%

**Q.** What about the Activity [4] of the same compound?
**A.** inactive

**Q.** With O=C(Nc1ccccc1)c1ccccc1[Se]Cc1ccccc1 as the compound, how does the inhibition (Armoracia rusticana) read?
**A.** 33.1%

**Q.** What about the IC50 [1] of the same compound?
**A.** > 100 µM

**Q.** What about the Activity ([2]; Liposome) of the same compound?
**A.** Active

**Q.** And the Activity [5]?
**A.** Active

**Q.** And the Km [6]?
**A.** 2.2 mM

**Q.** What about the IC50 [7] of the same compound?
**A.** 75 µM

**Q.** What does the source list for O=C(Nc1ccccc1)c1ccccc1[Te][Te]c1ccccc1C(=O)Nc1ccccc1 [EBSELEN DITELLURIDE]?
**A.** IC50 [1]: 17.3 µM; Activity ([2]; Liposome): Active; Activity [5]: Active; Km [6]: 2.3 mM; IC50 [7]: 175 µM

**Q.** For O=c1c2ccccc2[se]n1-c1ccccc1 [EBSELEN], which IC50 [1] is on record?
**A.** 16.9 µM

**Q.** What about the Activity [2] of the same compound?
**A.** Active

**Q.** What about the Activity [5] of the same compound?
**A.** Active

**Q.** What about the Km [6] of the same compound?
**A.** 13.2 mM

**Q.** And the IC50 [7]?
**A.** 25 µM

**Q.** Which results are given for C[Se]c1ccccc1C(=O)Nc1ccccc1?
**A.** inhibition (Armoracia rusticana): 25.5%; IC50 [1]: > 100 µM; Activity ([2]; Liposome): Active; Activity [5]: Active; Km [6]: 5.25 mM; IC50 [7]: 100 µM
